Experimental findings from ChEMBL document CHEMBL1144880, “Identification of phenylisoxazolines as novel and viable antibacterial agents active against Gram-positive pathogens” (J Med Chem, 2003) are described below.

Converted amounts (≈) assume the structure as drawn.

Data set [1] has as its system Staphylococcus aureus. In words: In vitro minimum inhibitory concentration (MIC) against Staphylococcus aureus UC9213. Format: functional. An outline of the steps: (§1)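 MIC determined by standard broth microdilution, defined as the lowest drug concentration (µg/mL) inhibiting visible growth.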
In data set [2] the test system is Staphylococcus epidermidis. In words: In vitro minimum inhibitory concentration (MIC) against Staphylococcus epidermidis UC12084. Format: functional. An outline of the steps: as §1
The subject of data set [3] is Moraxella catarrhalis. In words: In vitro minimum inhibitory concentration (MIC) against Moraxella catarrhalis UC30610. It counts as functional. An outline of the steps: as §1
Data set [4] has as its system Streptococcus pneumoniae. In words: In vitro minimum inhibitory concentration (MIC) against Streptococcus pneumoniae UC9912. Format: functional. An outline of the steps:
as §1

For data set [5], the system named is Escherichia coli. Put plainly: In vitro minimum inhibitory concentration (MIC) against Escherichia coli UC6674. Format: functional. An outline of the steps: as §1
Data set [6] concerns Staphylococcus aureus. Put plainly: In vitro minimum inhibitory concentration (MIC) against Staphylococcus aureus UC12673. It counts as functional. An outline of the steps:
as §1

Data set [7] concerns Enterococcus faecalis. In words: In vitro minimum inhibitory concentration (MIC) against Enterococcus faecalis UC9217. Format: functional. An outline of the steps:
as §1

Data set [8] relates to Haemophilus influenzae. In words: In vitro minimum inhibitory concentration (MIC) against Haemophilus influenzae UC30063. Format: functional. An outline of the steps: as §1
Data set [9] relates to Mus musculus. Put plainly: In Vivo effective dose required for antibacterial activity in a systemic mouse infection model (SMIM) upon peroral administration against Staphylococcus aureus UC9213. It counts as functional. Conditions: po. An outline of the steps: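 Compound was given orally at 1 and 5 h after infection. Deaths were monitored for at least 6 days, and ED50 (dose curing 50% of mice) was calculated by probit analysis.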

Data set [10] can be described thus: Cmax value in Male Sprague-Dawley Rat at dose 10 (mg/kg iv). Format: ADME, organism-based. Details: dose 10 mg/kg, route intravenous. The settings on record: in vivo. An outline of the steps: (§2)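 Male Sprague-Dawley rats dosed intravenously or orally. Intact compound measured in plasma by HPLC-UV after protein-precipitation sample preparation. Half-life reported as harmonic mean apparent terminal disposition half-life. Bioavailability is absolute oral bioavailability. Some comparator values are archival data.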

For data set [11], the species on record is Rattus norvegicus. Put plainly: Compound was evaluated for metabolic stability via In vitro Rat 5E6 cell at 50 uM concentration. Format: functional.
A short description of data set [12]: Tmax value in Male Sprague-Dawley Rat at dose 25 (mg/kg po) [tmax (h)]. Conditions: in vivo. Format: ADME, organism-based. An outline of the steps: as §2
Data set [13] is described as follows: Oral bioavailability in rat (Sprague-Dawley) (male) (dose 25 mg/kg p.o.). Conditions: in vivo. Format: ADME, organism-based. An outline of the steps:
as §2

Data set [14] is described as follows: Oral bioavailability in rat (Sprague-Dawley) (male) (dose 10 mg/kg i.v.). The settings on record: in vivo. It counts as ADME, organism-based. An outline of the steps: as §2
A short description of data set [15]: Plasma clearance in Male Sprague-Dawley Rat (10 mg/kg iv). It counts as ADME, organism-based. An outline of the steps:
as §2

A short description of data set [16]: Cmax value in Male Sprague-Dawley Rat at dose 25 (mg/kg po). The settings on record: in vivo. Further details: dose 25 mg/kg, route oral. Format: ADME, organism-based. An outline of the steps: as §2
The nature of data set [17]: Volume distribution in Male Sprague-Dawley Rat (10 mg/kg iv). Format: ADME, organism-based. The settings on record: in vivo, read-out: Vss. An outline of the steps: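 Male Sprague-Dawley rats given the compound intravenously. Intact compound in plasma was measured by HPLC-UV after protein-precipitation sample preparation.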
A short description of data set [18]: Harmonic mean apparent terminal disposition half-life [t1/2beta (h)] in Male Sprague-Dawley Rat at dose 10 (mg/kg iv). The settings on record: in vivo, read-out: T1/2 beta (converted). Format: ADME, organism-based. An outline of the steps: as §2

The ED50 is the midpoint of the dose-response relation. High values mean weaker potency, low ones greater potency. `CC(=O)NC[C@H]1CC(c2cc(F)c(N3CCOCC3)c(F)c2)=NO1`: the MIC is 4 µg/mL (≈ 11.8 µM) in data set [1]; 2 µg/mL (≈ 5.89 µM) in data set [2]; 8 µg/mL (≈ 23.6 µM) in [3]; 1 µg/mL (≈ 2.95 µM) in data set [4]; above 16 µg/mL in [5]; 4 µg/mL (≈ 11.8 µM) in data set [6]. Also, the figures for the MIC in [7] and in [8] were 4 µg/mL (≈ 11.8 µM) and above 16 µg/mL, respectively. The same compound came in with an ED50 in data set [9] above 20 mg/kg.

The Cmax is the highest concentration seen after dosing. Broadly, the Tmax is the time from dosing to the highest level. Usually bioavailability stands for dose-corrected exposure relative to a reference, in per cent. Read a high bioavailability as much systemic uptake. Usually clearance stands for a measure of how efficiently the substance is removed, as volume per time. Turning to `CC(=O)NC[C@H]1CN(c2ccc(N3CCN(C(=O)CO)CC3)c(F)c2)C(=O)O1` [EPEREZOLID], the Cmax in data set [10] was found to be 20800 ng/mL; in [16], 2260 ng/mL. In data set [11], the “Remaining at 40 min” value turned out to be 102%. The Tmax in data set [12] was found to be 79.8 min. This compound returned a bioavailability in data set [13] of 56%. The same compound showed a F in data set [14] of 100%. In data set [15], this compound gave a clearance of 24.9 mL/min/kg. In addition, the Vd in data set [17] turned out to be 0.99 L/kg. Moreover, the half-life in [18] is 57.6 min.

In the case of `CC(=O)NC[C@H]1CC(c2cc(F)c(N3CCN(C(=O)CO)CC3)c(F)c2)=NO1`, the MIC in data set [1] is 2 µg/mL (≈ 5.05 µM); in data set [2], 0.5 µg/mL (≈ 1.26 µM); in data set [3], 8 µg/mL (≈ 20.2 µM); in data set [4], 0.5 µg/mL (≈ 1.26 µM); in [5], above 16 µg/mL; in data set [6] it was 1 µg/mL (≈ 2.52 µM). For the same compound, the MIC was 2 µg/mL (≈ 5.05 µM) in data set [7] and 16 µg/mL (≈ 40.4 µM) in data set [8]. The compound also came in with an ED50 in data set [9] of 5 mg/kg.

On to `CC(=O)NC[C@H]1CN(c2ccc(N3CCOCC3)c(F)c2)C(=O)O1` [LINEZOLID], for which the MIC is 1 µg/mL (≈ 2.96 µM) in data set [2], 8 µg/mL (≈ 23.7 µM) in data set [3], above 32 µg/mL in data set [5] and 16 µg/mL (≈ 47.4 µM) in [8]. In data set [11], the “Remaining at 40 min” value is given as 97%. In data set [12], the Tmax is 18.6 min.
